Test results: ChEMBL document CHEMBL1800052, “Regioselective Suzuki coupling of dihaloheteroaromatic compounds as a rapid strategy to synthesize potent rigid combretastatin analogues” (J Med Chem, 2011)
The source made the active and inactive calls. The calls are words filed in the database; no cut-off is given here.

Legend:
HeLa [1] = experiment: Cell cycle arrest in human HeLa cells assessed as accumulation at G2/M phase at 3 times IC50 value after 16 hrs using propidium iodide staining by FACS analysis; assay type: functional, cell-based
Procedure, shortened: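 Cells were treated 16 h with vehicle or 3 × IC50 compound, washed in PBS, fixed in ice-cold 30:70 PBS/EtOH, and stored at −20 °C. They were then treated with RNase (100 μg/mL) for 30 min at RT and stained with propidium iodide (100 μg/mL) in PBS with 5 mM EDTA for 30 min in the dark. DNA content was read by flow cytometry, representative of three experiments.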

SH-SY5Y [2] = experiment: Cytotoxicity against human SH-SY5Y cells assessed as cell viability after 48 hrs by MTT assay; assay type: functional, cell-based
Procedure, shortened: (§1)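 SH-SY5Y cells in 50% DMEM/50% F-12 with 10% FBS, 2 mM L-glutamine, penicillin and streptomycin, grown 48 h with or without compound. Cells were washed in Locke's solution (pH 7.6), given MTT (250 μg/mL) for 30 min at 37 °C, solubilized in isopropyl alcohol/HCl, and read at 570 nm. Single-point values are % viable cells at 1 μM. IC50s come from fitted full concentration-response curves; mean ± SD of 12 determinations from 3 experiments.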

SH-SY5Y [3] = experiment: Cytotoxicity against human SH-SY5Y cells assessed as cell viability at 1 uM after 48 hrs by MTT assay; assay type: functional; settings: read-out: Activity; procedure, shortened: as §1
HeLa [4] = experiment: Cytotoxicity against human HeLa cells assessed as cell viability after 48 hrs by MTT assay; assay type: functional, cell-based
[5] = target: T1, Tubulin alpha (Homo sapiens) (UniProt P0DPH7+P68366+Q71U36+P68363+Q9BQE3+Q6PEY2+A6NHL2+Q9NY65); experiment: Inhibition of tubulin alpha in human SH-SY5Y cells assessed as inhibition of tubulin alpha polymerization at 3 times IC50 value after 24 hrs by immunofluorescence; assay type: cell-based
Procedure, shortened: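 Cells were fixed in 3.7% paraformaldehyde for 20 min, permeabilized in ice-cold 80% MeOH, and blocked with 0.2% fish gelatine. Staining used anti-α-tubulin (1:1000, 20 min RT), then Alexa 488 anti-mouse with DRAQ5 nuclear stain. Imaging was by confocal microscopy with a 63× oil objective.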

[6] = target: T1, Tubulin alpha (Homo sapiens); experiment: Inhibition of tubulin alpha polymerization in human HeLa cells assessed as decreased pelletable tubulin alpha fraction at 3 times IC50 value after 16 hrs by Western blotting in presence of paclitaxel; assay type: cell-based
Procedure, shortened: (§2)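 Cells were grown 16 h with or without drug (3 × IC50), trypsinized, and lysed 10 min at RT in hypotonic buffer (20 mM Tris-HCl pH 6.8, 1 mM MgCl2, 2 mM EGTA, 0.5% NP-40, protease inhibitors) containing 4 μg/mL paclitaxel. Protein-normalized lysate (50 μg) was spun at 13 000 rpm for 15 min. Pellet (polymerized) and supernatant (free) fractions were run on 10% SDS-PAGE and blotted with anti-α-tubulin, read by chemiluminescence.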

[7] = target: T1, Tubulin alpha (Homo sapiens); experiment: Inhibition of tubulin alpha polymerization in human HeLa cells assessed as increase in soluble tubulin alpha fraction at 3 times IC50 value after 16 hrs by Western blotting in presence of paclitaxel; assay type: cell-based; procedure, shortened: as §2
[8] = Inhibition of tubulin alpha polymerization; settings: concentration not given here

Structure (SMILES) | IC50 (SH-SY5Y [2]) | viability at 1 µM (SH-SY5Y [3]) | IC50 (HeLa [4]) | also measured
COc1cc(-c2cscc2-c2ccc(C)c(F)c2)cc(OC)c1OC | 310 nM | 30% | 420 nM | Activity (HeLa [1]): Active
COc1cccc(-c2cscc2-c2cc(OC)c(OC)c(OC)c2)c1F | 330 nM | 28% | 430 nM | 
COc1ccc(-c2cscc2-c2cc(OC)c(OC)c(OC)c2)c(OC)c1 |  | 90% |  | 
COc1cc(-c2cscc2-c2ccc(O)cc2)cc(OC)c1OC |  | 93% |  | 
COc1cc(-c2cscc2-c2ccc3c(c2)OCO3)cc(OC)c1OC |  | 65% |  | 
COc1cc(-c2cscc2-c2cccnc2)cc(OC)c1OC |  | 109% |  | 
COc1cc(-c2cscc2-c2cccc([N+](=O)[O-])c2)cc(OC)c1OC |  | 108% |  | 
COc1cc(-c2cscc2-c2ccc(Cl)c(C(F)(F)F)c2)cc(OC)c1OC |  | 91% |  | 
COc1ccc(/C=C\c2cc(OC)c(OC)c(OC)c2)cc1O [COMBRETASTATIN A4] | 2.3 nM | 23% | 1.7 nM | tubulin polymerization inhibition (qualitative call) [5]: Active; Activity (HeLa [1]): Active; inhibition [6]: Active; inhibition [7]: Active
COc1cc(-c2cscc2-c2ccc3c(c2)OCCO3)cc(OC)c1OC | 350 nM | 27% | 420 nM | Activity (HeLa [1]): Active
COc1ccc(C2=C(c3cc(OC)c(OC)c(OC)c3)CCC2)cc1O | 37 nM | 33% | 300 nM | tubulin polymerization inhibition (qualitative call) [5]: Active; Activity (HeLa [1]): Active; inhibition [6]: Active; inhibition [7]: Active
COc1cc(-c2cscc2-c2cnc3ccccc3c2)cc(OC)c1OC |  | 45% |  | 
COc1cc(-c2cscc2-c2cccc(C#N)c2)cc(OC)c1OC |  | 97% |  | 
COc1cc(-c2cscc2-c2cccc3ncccc23)cc(OC)c1OC |  | 100% |  | 
COc1ccc(-c2cscc2-c2cc(OC)c(OC)c(OC)c2)cn1 |  | 82% |  | 
COc1ccc(-c2cscc2-c2cc(OC)c(OC)c(OC)c2)cc1 | 480 nM | 31% | 420 nM | 

Structure (SMILES) | IC50 (SH-SY5Y [2]) | viability at 1 µM (SH-SY5Y [3]) | IC50 (HeLa [4]) | also measured
COc1ccc(-c2cscc2-c2cc(OC)c(OC)c(OC)c2)cc1OC |  | 94% |  | 
COc1ccc(-c2ccoc2-c2cc(OC)c(OC)c(OC)c2)cc1 | 28 nM | 23% | 17 nM | 
COc1ccc(-c2occc2-c2cc(OC)c(OC)c(OC)c2)cc1 | 34 nM | 24% | 170 nM | tubulin polymerization inhibition (qualitative call) [5]: Active
COc1cc(-c2cscc2-c2ccc(SC)cc2)cc(OC)c1OC |  | 51% |  | 
COc1cc(-c2cscc2-c2cccc3ccccc23)cc(OC)c1OC |  | 83% |  | 
COc1ccc(-c2ccoc2-c2cc(OC)c(OC)c(OC)c2)cc1O | 2.4 nM | 23% | 3.1 nM | tubulin polymerization inhibition (qualitative call) [5]: Active; Activity (HeLa [1]): Active; inhibition [6]: Active; inhibition [7]: Active
COc1ccc(-c2cscc2-c2cc(OC)c(OC)c(OC)c2)cc1C |  | 80% |  | 
COc1cccc(-c2cscc2-c2cc(OC)c(OC)c(OC)c2)c1 |  | 49% |  | 
COc1cc(-c2cscc2-c2cccc(C(F)(F)F)c2)cc(OC)c1OC |  | 91% |  | 
COc1ccc(-c2cscc2-c2cc(OC)c(OC)c(OC)c2)cc1O | 79 nM | 29% | 200 nM | tubulin polymerization inhibition (qualitative call) [5]: Active; Activity (HeLa [1]): Active; inhibition [6]: Active; inhibition [7]: Active
COc1cc(-c2cscc2-c2cccc(OC)c2OC)cc(OC)c1OC |  | 90% |  | 
COc1ccc(-c2cscc2-c2cc(OC)c(OC)c(OC)c2)cc1F |  | 52% |  | 
COc1cc(-c2cscc2-c2ccc(OC(F)(F)F)cc2)cc(OC)c1OC |  | 93% |  | 
COc1ccc(-c2occc2-c2cc(OC)c(OC)c(OC)c2)cc1O | 9.4 nM | 20% | 20 nM | inhibition [8]: 50%; Activity (HeLa [1]): Active; inhibition [6]: Active; inhibition [7]: Active
COc1cc(-c2cscc2-c2cc(OC)c(OC)c(OC)c2)cc(OC)c1OC |  | 91% |  | 
COc1cc(-c2cscc2-c2ccc(C)c(C)c2)cc(OC)c1OC |  | 84% |  | 
